ChEMBL document CHEMBL1145210, “Novel cyano- and N-isopropylamidino-substituted derivatives of benzo[b]thiophene-2-carboxanilides and benzo[b]thieno[2,3-c]quinolones: synthesis, photochemical synthesis, crystal structure determination, and antitumor evaluation. 2” (J Med Chem, 2005)

Columns and labels:
[1] = In vitro Inhibition on growth of human Hep 2 laryngeal carcinoma cell line; assay type: functional
How it was run: (§1)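 Monolayer cultures in DMEM with 10% FBS, 2 mM L-glutamine, penicillin/streptomycin, 37 °C, 5% CO2. Cells plated on day 0 at densities set by doubling time (1 × 10⁴/mL HeLa, Hep-2, MiaPaCa-2, SW 620; 2 × 10⁴/mL MCF-7; 3 × 10⁴/mL WI 38). Compound added at five 10-fold dilutions (10^-8 to 10^-4 mol/L) for 72 h. MTT read at 570 nm, converted to percentage growth versus time-zero and untreated controls. Quadruplicate points, three experiments. IC50 by linear regression.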

MIA PaCa-2 [2] = assay: In vitro Inhibition on growth of human MiaPaCa-2 pancreatic carcinoma cell line; assay type: functional, cell-based; how it was run: as §1
MCF7 = assay: In vitro Inhibition on growth of human MCF 7 breast carcinoma cell line; assay type: functional, cell-based; how it was run: as §1
[3] = In vitro Inhibition on growth of human WI 38 diploid fibroblast cell line; assay type: functional, cell-based; how it was run: as §1
SW-620 [4] = assay: In vitro Inhibition on growth of human SW 620 colon carcinoma cell line; assay type: functional, cell-based; how it was run: as §1
HeLa [5] = assay: In vitro Inhibition on growth of human HeLa cervical carcinoma cell line; assay type: functional, cell-based; how it was run: as §1
MIA PaCa-2 [6] = assay: Percentage of apoptosis induced by compound in MiaPaCa-2 cell line at 10 uM concentration after 72 h; assay type: functional, Homo sapiens
How it was run: (§2)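 Annexin-V assay after 72 h exposure to 5 or 10 µM. Cells washed with PBS, pelleted, and stained with Annexin-V-fluorescein plus propidium iodide in Hepes buffer. Scored by fluorescence microscopy: Annexin-V-positive cells counted as apoptotic, Annexin-V/PI double-positive as necrotic. Apoptotic fraction given as percentage of total cells.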

HeLa [7] = assay: Percentage of apoptosis induced by compound in HeLa cell line after at 5 uM concentration 72 h; assay type: functional, Homo sapiens; how it was run: as §2
SW-620 [8] = assay: Percentage of apoptosis induced by compound in SW 620 cell line at 10 uM concentration after 72 h; assay type: functional, Homo sapiens; how it was run: as §2
SW-620 [9] = assay: Percentage of apoptosis induced by compound in SW 620 cell line at 5 uM concentration after 72 h; assay type: functional, Homo sapiens; how it was run: as §2
MIA PaCa-2 [10] = assay: Percentage of apoptosis induced by compound in MiaPaCa-2 cell line at 5 uM concentration after 72 h; assay type: functional, Homo sapiens; how it was run: as §2
HeLa [11] = assay: Percentage of apoptosis induced by compound in HeLa cell line after at 10 uM concentration 72 h; assay type: functional, Homo sapiens; how it was run: as §2

Row | Compound | IC50 [1] | IC50 (MIA PaCa-2 [2]) | IC50 (MCF7) | IC50 [3] | IC50 (SW-620 [4]) | IC50 (HeLa [5]) | Apoptosis (MIA PaCa-2 [6]) | Apoptosis (HeLa [7]) | Apoptosis (SW-620 [8]) | Apoptosis (SW-620 [9]) | Apoptosis (MIA PaCa-2 [10]) | Apoptosis (HeLa [11])
1 | Cc1ccc2nc(O)c3sc4cc(/C(N)=N\C(C)C)ccc4c3c2c1 | 8.51 µM | 6.67 µM | 5.58 µM | 19.1 µM | 22.7 µM | 6.43 µM |  |  |  |  |  | 
2 | CC(C)/N=C(/N)c1ccc2nc(O)c3sc4ccccc4c3c2c1 | 16.6 µM | 7.3 µM | 1.36 µM | ≥ 100 µM | 32.2 µM | 25.3 µM | 11% | 9% | 13% | 9% | 4% | 11%
3 | N#Cc1ccc2c(Cl)c(C(=O)Nc3ccc(Br)cc3)sc2c1 | > 100 µM | > 100 µM | > 100 µM | 5.99 µM | > 100 µM | > 100 µM |  |  |  |  |  | 
4 | Cc1ccc2c(Cl)c(C(=O)Nc3ccc(/C(N)=N\C(C)C)cc3)sc2c1 | 3.94 µM | 4.44 µM | 3.49 µM | 3.3 µM | 3.53 µM | 3 µM |  |  |  |  |  | 
5 | CC(C)/N=C(/N)c1ccc2c(Cl)c(C(=O)Nc3ccccc3)sc2c1 | 23.8 µM | 7.23 µM | 1.27 µM | 4.7 µM | 4.57 µM | 4.26 µM |  |  |  |  |  | 
6 | Cc1ccc(NC(=O)c2sc3cc(C#N)ccc3c2Cl)cc1 | > 100 µM | > 100 µM | > 100 µM | 0.75 µM | > 100 µM | > 100 µM |  |  |  |  |  | 
7 | COc1ccc(NC(=O)c2sc3cc(C#N)ccc3c2Cl)cc1 | 48.4 µM | 90.9 µM | 17.6 µM | 23.4 µM | > 100 µM | 40.4 µM |  |  |  |  |  | 
8 | CC(C)/N=C(/N)c1ccc2c(c1)sc1c(O)nc3ccccc3c12 | 20.9 µM | 18 µM | 21.3 µM | 37.4 µM | 3.76 µM | 49.2 µM |  |  |  |  |  | 
9 | COc1ccc(NC(=O)c2sc3cc(C(=N)NC(C)C)ccc3c2Cl)cc1 | 9.7 µM | 22.5 µM | 17.4 µM | 29.8 µM | 8.24 µM | 5.83 µM |  |  |  |  |  | 
10 | CC(C)/N=C(/N)c1ccc2nc(O)c3sc4cc(C#N)ccc4c3c2c1 | ≥ 100 µM | 42.1 µM | > 100 µM | ≥ 100 µM | > 100 µM | 6.14 µM |  |  |  |  |  | 
11 | Cc1ccc2c(c1)sc1c(O)nc3ccc(/C(N)=N\C(C)C)cc3c12 | 8.59 µM | 5.98 µM | 5.4 µM | 18.7 µM | 7.57 µM | 4.3 µM | 17% | 6% | 16% | 15% | 3% | 8%
12 | COC(=O)c1ccc(NC(=O)c2sc3ccccc3c2Cl)cc1 | > 100 µM | > 100 µM | > 100 µM | 44.3 µM | > 100 µM | > 100 µM |  |  |  |  |  | 
13 | CC(C)/N=C(/N)c1ccc(NC(=O)c2sc3cc(C#N)ccc3c2Cl)cc1 | 21 µM | 8.72 µM | 23.9 µM | 25.1 µM | 8.02 µM | 22.2 µM |  |  |  |  |  | 
14 | CC(C)/N=C(/N)c1ccc2c(c1)sc1c(O)nc3ccc(/C(N)=N\C(C)C)cc3c12 | > 100 µM | 86.9 µM | 78.5 µM | ≥ 100 µM | ≥ 100 µM | 31.6 µM |  |  |  |  |  | 
15 | Cc1ccc(NC(=O)c2sc3cc(/C(N)=N\C(C)C)ccc3c2Cl)cc1 | 2.96 µM | 5.11 µM | 7.26 µM | 2.03 µM | 3.54 µM | 2.35 µM |  |  |  |  |  | 
16 | COC(=O)c1ccc2c(c1)sc1c(O)nc3ccc(C(=N)NC(C)C)cc3c12 | 45.9 µM | 5.64 µM | 65.1 µM | > 100 µM | 48.8 µM | 4.79 µM | 13% | 12% | 9% | 7% | 4% | 17%
17 | CC(C)/N=C(/N)c1ccc2c(Cl)c(C(=O)Nc3ccc(Br)cc3)sc2c1 | 3.14 µM | 2.54 µM | 2.62 µM | 3.64 µM | 4.18 µM | 3.05 µM |  |  |  |  |  | 
18 | N#Cc1ccc(NC(=O)c2sc3ccccc3c2Cl)cc1 | 6.5 µM | > 100 µM | 100 µM | 8.12 µM | > 100 µM | 0.86 µM |  |  |  |  |  | 
19 | COc1ccc2c(Cl)c(C(=O)Nc3ccc(C(=N)NC(C)C)cc3)sc2c1 | 2.55 µM | 4.67 µM | 3.7 µM | 4.01 µM | 3.86 µM | 2.7 µM |  |  |  |  |  | 
20 | CC(C)/N=C(/N)c1ccc(NC(=O)c2sc3ccccc3c2Cl)cc1 | 15.3 µM | 6.99 µM | 1.97 µM | 36.4 µM | 27.8 µM | 12.9 µM |  |  |  |  |  | 
21 | COc1ccc2c(c1)sc1c(O)nc3ccc(C(=N)NC(C)C)cc3c12 | 34.7 µM | 6.73 µM | 38 µM | 40.6 µM | 20.6 µM | 2.34 µM |  |  |  |  |  | 
22 | CC(C)/N=C(/N)c1ccc2nc(O)c3sc4cc(Br)ccc4c3c2c1 | 6.95 µM | 3.71 µM | 5.78 µM | 19 µM | 6.84 µM | 1.7 µM |  |  |  |  |  | 
23 | COC(=O)c1ccc2c(Cl)c(C(=O)Nc3ccccc3)sc2c1 | > 100 µM | > 100 µM | > 100 µM | 53.6 µM | 95.5 µM | > 100 µM |  |  |  |  |  | 
24 | CC(C)/N=C(/N)c1ccc(NC(=O)c2sc3cc(/C(N)=N\C(C)C)ccc3c2Cl)cc1 | 67.3 µM | 75.9 µM | 15.6 µM | 86.9 µM | > 100 µM | 25.6 µM |  |  |  |  |  | 
25 | COC(=O)c1ccc2c(Cl)c(C(=O)Nc3ccc(C(=N)NC(C)C)cc3)sc2c1 | 5.37 µM | 3.49 µM | 1.23 µM | 2.85 µM | 3.67 µM | 2.24 µM |  |  |  |  |  | 
26 | N#Cc1ccc2c(Cl)c(C(=O)Nc3ccccc3)sc2c1 | 0.69 µM | > 100 µM | 84.9 µM | ≥ 100 µM | ≥ 100 µM | 0.35 µM |  |  |  |  |  | 
27 | CC(C)/N=C(/N)c1ccc(NC(=O)c2sc3cc(Br)ccc3c2Cl)cc1 | 2.37 µM | 3.51 µM | 2.54 µM | 2.99 µM | 3.93 µM | 2.15 µM |  |  |  |  |  | 
28 | COC(=O)c1ccc(NC(=O)c2sc3cc(C(=N)NC(C)C)ccc3c2Cl)cc1 | 8.16 µM | 7.1 µM | 2.36 µM | 6.9 µM | 3.6 µM | 5.65 µM |  |  |  |  |  | 
